From ChEMBL document CHEMBL1132613 (J Med Chem, 1999)
“And” between values parts separate entries of the source, which are not always exact repeats. Equal values may be shown once.

Legend:
Rattus norvegicus [1] = experiment: Percentage of animals failing to emit 50 lever presses within 15 min in rats at a compound dose of 0.02 mg/kg; format: functional
Summary of the method: (§1)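 Two-lever drug discrimination in male Sprague–Dawley rats (200–220 g at start), trained against saline on LSD tartrate (0.08 mg/kg), DOI HCl (0.4 mg/kg) or LY293284 (0.025 mg/kg). FR50 food-pellet reinforcement, levers counterbalanced, 15-min sessions at 22–24 °C. %D is the share of tested rats not completing 50 lever presses within 15 min.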

Rattus norvegicus [2] = experiment: Percentage of animals emitting >80% of lever presses in rats at a compound dose of 0.015 uM/Kg; format: functional
Summary of the method: (§2)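 Male Sprague–Dawley rats (200–220 g) in a two-lever, FR50 food-reinforced task. Rats were trained to discriminate saline from LSD tartrate (0.08 mg/kg), DOI HCl (0.4 mg/kg) or LY293284 (0.025 mg/kg) in 15-min sessions. %SDL is the share of rats making over 80% of presses on the drug lever. %D is the share failing to make 50 presses within 15 min. ED50 by Litchfield–Wilcoxon log-probit.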

Rattus norvegicus [3] = experiment: Percentage of animals failing to emit 50 lever presses within 15 min in rats at a compound dose of 0.005 mg/kg; format: functional; summary of the method: as §1
Rattus norvegicus [4] = experiment: Percentage of animals emitting >80% of lever presses in rats at a compound dose of 0.080 uM/Kg; format: functional; summary of the method: as §2
Rattus norvegicus [5] = experiment: Percentage of animals emitting >80% of lever presses in rats at a compound dose of 0.030 uM/Kg; format: functional; summary of the method: as §2
Rattus norvegicus [6] = experiment: Percentage of animals failing to emit 50 lever presses within 15 min in rats at a compound dose of 0.01 mg/kg; format: functional; summary of the method: as §1
Rattus norvegicus [7] = experiment: Percentage of animals emitting >80% of lever presses in rats at a compound dose of 0.060 uM/Kg; format: functional; summary of the method: as §2
Rattus norvegicus [8] = experiment: Percentage of animals failing to emit 50 lever presses within 15 min in rats at a compound dose of 0.027 mg/kg; format: functional; summary of the method: as §1
Rattus norvegicus [9] = experiment: Drug Discrimination in […] trained rats at 1.0 mg/kg dose; format: functional; summary of the method: as §2
Rattus norvegicus [10] = experiment: Percentage of animals failing to emit 50 lever presses within 15 min in rats at 8.0 mg/kg dose; format: functional; summary of the method: as §1
Rattus norvegicus [11] = experiment: Percentage of animals failing to emit 50 lever presses within 15 min in rats at 2.0 mg/kg dose; format: functional; summary of the method: as §1
Rattus norvegicus [12] = experiment: Drug Discrimination in […] trained rats at 4.0 mg/kg dose; format: functional; summary of the method: as §2
Rattus norvegicus [13] = experiment: Percentage of animals emitting >80% of lever presses in rats at 1.0 mg/kg dose; format: functional; summary of the method: as §2
Rattus norvegicus [14] = experiment: Drug Discrimination in […] trained rats at 0.5 mg/kg dose; format: functional; summary of the method: as §2
Rattus norvegicus [15] = experiment: Percentage of animals failing to emit 50 lever presses within 15 min in rats at 4.0 mg/kg dose; format: functional; summary of the method: as §1
Rattus norvegicus [16] = experiment: Percentage of animals emitting >80% of lever presses in rats at 8.0 mg/kg dose; format: functional; summary of the method: as §2
Rattus norvegicus [17] = experiment: Drug Discrimination in […] trained rats at 8.0 mg/kg dose; format: functional; summary of the method: as §2
Rattus norvegicus [18] = experiment: Percentage of animals failing to emit 50 lever presses within 15 min in rats at 1.0 mg/kg dose; format: functional; summary of the method: as §1
Rattus norvegicus [19] = experiment: Percentage of animals emitting >80% of lever presses in rats at 4.0 mg/kg dose; format: functional; summary of the method: as §2
Rattus norvegicus [20] = experiment: Drug Discrimination in […] trained rats at 2.0 mg/kg dose; format: functional; summary of the method: as §2
Rattus norvegicus [21] = experiment: Percentage of animals emitting >80% of lever presses in rats at 2.0 mg/kg dose; format: functional; summary of the method: as §2
[22] = target: 5-hydroxytryptamine receptor 2A (Homo sapiens, UniProt P28223)
[23] = target: T1, 5-hydroxytryptamine receptor 1A (Rattus norvegicus, UniProt P19327); experiment: Compound was tested for the displacement of [3H]-8-OH- DPAT from rat brain 5-hydroxytryptamine 1A receptor
T1 sequence (P19327 whole entry): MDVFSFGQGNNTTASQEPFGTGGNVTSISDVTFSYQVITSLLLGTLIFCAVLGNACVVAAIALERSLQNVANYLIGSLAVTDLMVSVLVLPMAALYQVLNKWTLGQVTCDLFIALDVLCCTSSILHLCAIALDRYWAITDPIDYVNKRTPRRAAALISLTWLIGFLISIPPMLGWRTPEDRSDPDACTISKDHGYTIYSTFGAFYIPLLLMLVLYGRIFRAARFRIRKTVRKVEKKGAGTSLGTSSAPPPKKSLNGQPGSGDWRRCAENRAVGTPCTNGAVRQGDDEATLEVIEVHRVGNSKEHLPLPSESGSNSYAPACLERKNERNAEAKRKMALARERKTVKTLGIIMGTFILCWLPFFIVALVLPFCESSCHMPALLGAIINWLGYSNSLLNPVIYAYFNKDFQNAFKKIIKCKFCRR
Summary of the method: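 Pooled rat hippocampal membranes were preincubated at 37 °C. Buffer was 50 mM Tris HCl pH 7.4 with 0.5 mM Na2EDTA, 10 mM MgCl2, 0.1% Na ascorbate and pargyline. 200–400 μg protein was incubated with [3H]-8-OH-DPAT for 15 min at 37 °C, then GF/C filtered and scintillation counted. Nonspecific binding was defined with 10 μM 5-HT. Triplicate tubes.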

Rattus norvegicus [24] = experiment: Percentage of animals failing to emit 50 lever presses within 15 min in rats at 0.08 mg/kg dose; format: functional; summary of the method: as §1
Rattus norvegicus [25] = experiment: Percentage of animals emitting >80% of lever presses in rats at 0.08 mg/kg dose; format: functional; summary of the method: as §2
Rattus norvegicus [26] = experiment: Percentage of animals emitting >80% of lever presses in rats at 0.02 mg/kg dose; format: functional; summary of the method: as §2
[27] = target: 5-hydroxytryptamine receptor 2A (Rattus norvegicus) (UniProt P14842); experiment: Efficacy against 5-hydroxytryptamine 2A receptor; format: functional
Rattus norvegicus [28] = experiment: Percentage of animals emitting >80% of lever presses in rats at 0.04 mg/kg dose; format: functional; summary of the method: as §2
Rattus norvegicus [29] = experiment: Percentage of animals emitting >80% of lever presses in rats at 0.01 mg/kg dose; format: functional; summary of the method: as §2
Rattus norvegicus [30] = experiment: Percentage of animals failing to emit 50 lever presses within 15 min in rats at 0.02 mg/kg dose; format: functional; summary of the method: as §1
Rattus norvegicus [31] = experiment: Percentage of animals failing to emit 50 lever presses within 15 min in rats at 0.04 mg/kg dose; format: functional; summary of the method: as §1
Rattus norvegicus [32] = experiment: Percentage of animals failing to emit 50 lever presses within 15 min in at 0.01 mg/kg dose; format: functional; summary of the method: as §1

Sequence of 5-hydroxytryptamine receptor 2A (Rattus norvegicus) (P14842 whole entry): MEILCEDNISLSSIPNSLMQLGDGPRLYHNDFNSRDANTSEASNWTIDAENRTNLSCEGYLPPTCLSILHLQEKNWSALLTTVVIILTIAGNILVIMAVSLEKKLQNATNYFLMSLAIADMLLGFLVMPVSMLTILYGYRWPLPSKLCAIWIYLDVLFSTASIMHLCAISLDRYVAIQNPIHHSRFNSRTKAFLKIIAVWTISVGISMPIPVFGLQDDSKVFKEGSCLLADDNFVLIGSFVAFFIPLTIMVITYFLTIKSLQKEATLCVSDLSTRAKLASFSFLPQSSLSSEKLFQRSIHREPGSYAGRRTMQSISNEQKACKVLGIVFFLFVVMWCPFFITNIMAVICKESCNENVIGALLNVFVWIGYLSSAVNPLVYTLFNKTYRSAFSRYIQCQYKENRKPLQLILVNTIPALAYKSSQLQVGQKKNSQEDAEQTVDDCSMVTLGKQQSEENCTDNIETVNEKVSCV
Sequence of 5-hydroxytryptamine receptor 2A (P28223 whole entry): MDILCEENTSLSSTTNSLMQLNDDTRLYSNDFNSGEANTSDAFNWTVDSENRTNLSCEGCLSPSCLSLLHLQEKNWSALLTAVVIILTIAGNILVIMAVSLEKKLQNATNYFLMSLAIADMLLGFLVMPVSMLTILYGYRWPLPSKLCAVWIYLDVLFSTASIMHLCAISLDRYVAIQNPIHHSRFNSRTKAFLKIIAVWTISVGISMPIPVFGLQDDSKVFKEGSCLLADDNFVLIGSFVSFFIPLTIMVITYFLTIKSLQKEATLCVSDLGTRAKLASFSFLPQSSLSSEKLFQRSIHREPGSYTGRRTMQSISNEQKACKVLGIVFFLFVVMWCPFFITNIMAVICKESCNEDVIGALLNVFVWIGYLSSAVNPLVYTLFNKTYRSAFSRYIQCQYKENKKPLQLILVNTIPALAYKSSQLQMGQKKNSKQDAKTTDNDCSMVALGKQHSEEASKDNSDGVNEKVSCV

`CCCN(CCC)C1Cc2c[nH]c3ccc(C(C)=O)c(c23)C1` (configuration not stated) [LY-293284] was tested, and the D (Rattus norvegicus [1]) was 0%, the SDL (Rattus norvegicus [2]) was 9% and the D (Rattus norvegicus [3]) was 8%. For the same compound, the SDL (Rattus norvegicus [4]) was 100%, the SDL (Rattus norvegicus [5]) was 45% and the D (Rattus norvegicus [6]) was 0%. The SDL (Rattus norvegicus [7]) was 83% and the D (Rattus norvegicus [8]) was 27%.

`CN(C)CCc1c[nH]c2ccccc12` was tested, and the D (Rattus norvegicus [9]) was 11%, the SDL (Rattus norvegicus [9]) was 20% and the D (Rattus norvegicus [10]) was 37%. For the same compound, the D (Rattus norvegicus [11]) was 18%, the D (Rattus norvegicus [12]) was 20% and the SDL (Rattus norvegicus [12]) was 62.5%. The SDL (Rattus norvegicus [13]) was 37%, the D (Rattus norvegicus [14]) was 0% and the SDL (Rattus norvegicus [14]) was 0%. For the same compound, the D (Rattus norvegicus [15]) was 23%, the SDL (Rattus norvegicus [16]) was 83% and the D (Rattus norvegicus [17]) was 80%. The SDL (Rattus norvegicus [17]) was 100%, the D (Rattus norvegicus [18]) was 0% and the SDL (Rattus norvegicus [19]) was 40%. For the same compound, the D (Rattus norvegicus [20]) was 20%, the SDL (Rattus norvegicus [20]) was 37.5% and the SDL (Rattus norvegicus [21]) was 22%. For the same compound, the Ki [22] was 65 nM and the Ki [23] was 259 nM.

Compound `CCN(CC)C(=O)[C@@H]1C=C2c3cccc4[nH]cc(c34)C[C@H]2N(C)C1` [LYSERGIDE] has a D (Rattus norvegicus [24]) of 0%, an SDL (Rattus norvegicus [25]) of 100% and an SDL (Rattus norvegicus [26]) of 62%. For the same compound, the ED50 [27] was 0.037 µmol.kg-1 and 0.016 mg/kg, the SDL (Rattus norvegicus [28]) was 81% and the SDL (Rattus norvegicus [29]) was 31%. The D (Rattus norvegicus [30]) was 7%, the D (Rattus norvegicus [31]) was 0% and the D (Rattus norvegicus [32]) was 0%.
